The values below come from ChEMBL document CHEMBL1146543, “New antimycobacterial and antimalarial 8,9-secokaurane diterpenes from Croton kongensis” (J Nat Prod, 2003).

In brackets after ≈: the same amount, converted by molar mass.

One test deals with Vero. Description: Cytotoxicity against african green monkey Vero cells. Type of test: cell-based. The note with it: Chlorocebus sabaeus. In outline:
(§1)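 Colorimetric cytotoxicity assay run on Vero, KB and BC cell lines, with ellipticine as the reference compound. The result is reported as IC50.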

Test [1] in a line: Cytotoxicity against human BC cells. Format: functional, cell-based. In outline: as §1
For a further test, the system named is KB. The experiment in a line: Cytotoxicity against human KB cells. Format: functional, cell-based. In outline: as §1
A further test deals with Plasmodium falciparum. The experiment in a line: Antimalarial activity against multidrug-resistant Plasmodium falciparum K1 by [3H]hypoxanthine uptake. Type of test: functional, organism-based. In outline:
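Parasites kept in continuous in vitro culture (Trager–Jensen method); microculture radioisotope assay with growth read as [3H]-hypoxanthine uptake.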

The subject of test [2] is Mycobacterium tuberculosis. Description: Antimycobacterial activity against Mycobacterium tuberculosis H37Ra by Microplate Alamar Blue Assay. Type of test: functional. In outline:
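Microplate Alamar Blue assay with MIC as the endpoint; isoniazid and kanamycin sulfate were run as reference drugs.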
A general note: Alamar Blue is a resazurin reagent that responds to reducing activity.

On to `Cc1c2ccncc2c(C)c2c1[nH]c1ccccc12` [ELLIPTECINE], for which the IC50 (in the test on Vero; in test [1]; in the test on KB) was 0.2 µg/mL (≈ 0.812 µM) each time.
In turn, `C[C@@H]1CC[C@H]2[C@@H](C)C(=O)O[C@@H]3O[C@@]4(C)CC[C@@H]1[C@]32OO4` [ARTEMISININ] returned an IC50 in the test on Plasmodium falciparum of 0.001 µg/mL (≈ 0.00354 µM).
In turn, `NC[C@H]1O[C@H](O[C@H]2[C@H](O)[C@@H](O[C@H]3O[C@H](CO)[C@@H](O)[C@H](N)[C@H]3O)[C@H](N)C[C@@H]2N)[C@H](O)[C@@H](O)[C@@H]1O.O=S(=O)(O)O` [KANAMYCIN SULFATE] displayed an MIC in test [2] of 2 µg/mL.

As a reminder, the IC50 is the concentration that inhibits the measured activity by half. Usually MIC stands for the lowest concentration found to suppress growth.
